Results published in ChEMBL document CHEMBL4145444, “Investigating the structure-activity relationships of N'-[(5-nitrofuran-2-yl) methylene] substituted hydrazides against Trypanosoma cruzi to design novel active compounds” (Eur J Med Chem, 2018).

Tested on: Trypanosoma cruzi
Test: Antitrypanosomal activity against Trypanosoma cruzi Colombiana Tc1 epimastigotes measured after 72 hrs
Type: functional, organism-based
Settings: not given
Method in brief: (§1)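 Exponentially growing epimastigotes (1.0*10^7 parasites/mL) cultured in LIT-FCS medium with compound from 0.4 to 300.0 µM, added from DMSO stock (DMSO ≤1.0%), 72 h at 28 °C. Viable parasites read by absorbance at 562 nm. PGI computed against untreated culture after subtracting compound/medium blanks. IC50 from sigmoid dose-response fit using at least six concentrations. Triplicates, at least two independent experiments.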

| SMILES | log1/IC50 |
| --- | --- |
| CCOc1ccc(C(=O)N/N=C/c2ccc([N+](=O)[O-])o2)cc1 | 4.94 |
| CC(C)(C)OC(=O)N/N=C/c1ccc([N+](=O)[O-])o1 | 5.13 |
| CC(C)c1ccc(C(=O)N/N=C/c2ccc([N+](=O)[O-])o2)cc1 | 5.22 |
| CCc1ccc(C(=O)N/N=C/c2ccc([N+](=O)[O-])o2)cc1 | 5.18 |
| Cc1ccc(C(=O)N/N=C/c2ccc([N+](=O)[O-])o2)cc1 | 4.92 |
| CCCCNc1ccc(C(=O)N/N=C/c2ccc([N+](=O)[O-])o2)cc1 | 5.4 |
| O=C(N/N=C/c1ccc([N+](=O)[O-])o1)c1ccc(Cl)cc1 | 5.06 |
| O=C(N/N=C/c1ccc([N+](=O)[O-])o1)c1cccc(C(F)(F)F)c1 | 5 |
| O=C(N/N=C/c1ccc([N+](=O)[O-])o1)c1ccco1 | 4.88 |

Same assay, conditions: Trypanosoma cruzi, Colombiana, 72 h

| SMILES | IC50 |
| --- | --- |
| CCOc1ccc(C(=O)N/N=C/c2ccc([N+](=O)[O-])o2)cc1 | 11.6 µM |
| CC(C)(C)OC(=O)N/N=C/c1ccc([N+](=O)[O-])o1 | 7.41 µM |
| CCc1ccc(C(=O)N/N=C/c2ccc([N+](=O)[O-])o2)cc1 | 6.55 µM |
| Cc1ccc(C(=O)N/N=C/c2ccc([N+](=O)[O-])o2)cc1 | 11.9 µM |
| CCCCNc1ccc(C(=O)N/N=C/c2ccc([N+](=O)[O-])o2)cc1 | 3.94 µM |
| O=C(N/N=C/c1ccc([N+](=O)[O-])o1)c1ccc(Cl)cc1 | 8.64 µM |
| O=C(N/N=C/c1ccc([N+](=O)[O-])o1)c1cccc(C(F)(F)F)c1 | 9.98 µM |
| O=C(N/N=C/c1ccc([N+](=O)[O-])o1)c1ccco1 | 13.1 µM |

Tested on: not listed separately
Test: Selectivity index, ratio of CC50 for cytotoxicity against human U2OS cells to IC50 for Trypanosoma cruzi Y Tc2 amastigotes infected in human U2OS cells
Type: toxicity, cell-based
Settings: read-out: Ratio CC50/IC50
Method in brief: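 Ratio of U2OS CC50 to Y-strain amastigote IC50, both from the same 72 h Draq5-stained HCS assay in infected U2OS cells (2-fold series up to 200 μM, 1% DMSO).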

| SMILES | selectivity ratio |
| --- | --- |
| CCCCNc1ccc(C(=O)N/N=C/c2ccc([N+](=O)[O-])o2)cc1 | 34.4 |

Tested on: Trypanosoma cruzi
Test: Antitrypanosomal activity Trypanosoma cruzi Bug 2149 cl10 Tc5 epimastigotes measured after 72 hrs
Type: functional, organism-based
Settings: not given
Method in brief: as §1, with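 “°C.” for “°C. Viable parasites read by absorbance at 562 nm.”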

| SMILES | log1/IC50 |
| --- | --- |
| CCOc1ccc(C(=O)N/N=C/c2ccc([N+](=O)[O-])o2)cc1 | 5.2 |
| CCc1ccc(C(=O)N/N=C/c2ccc([N+](=O)[O-])o2)cc1 | 5.02 |
| CCCCNc1ccc(C(=O)N/N=C/c2ccc([N+](=O)[O-])o2)cc1 | 5.35 |
| O=C(N/N=C/c1ccc([N+](=O)[O-])o1)c1cccc(C(F)(F)F)c1 | 4.84 |
| O=C(N/N=C/c1ccc([N+](=O)[O-])o1)c1ccco1 | 5 |

Same assay, conditions: Trypanosoma cruzi, Bug 2149 cl10, CL1-0, 72 h

| SMILES | IC50 |
| --- | --- |
| CCOc1ccc(C(=O)N/N=C/c2ccc([N+](=O)[O-])o2)cc1 | 6.26 µM |
| CCc1ccc(C(=O)N/N=C/c2ccc([N+](=O)[O-])o2)cc1 | 9.53 µM |
| O=C(N/N=C/c1ccc([N+](=O)[O-])o1)c1cccc(C(F)(F)F)c1 | 14.6 µM |
| O=C(N/N=C/c1ccc([N+](=O)[O-])o1)c1ccco1 | 9.99 µM |

Tested on: Trypanosoma cruzi
Test: Antitrypanosomal activity against Trypanosoma cruzi Silvio X10 cl1 Tc1 epimastigotes measured after 72 hrs
Type: functional, organism-based
Settings: not given
Method in brief: as §1, with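 “°C.” for “°C. Viable parasites read by absorbance at 562 nm.”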

| SMILES | log1/IC50 |
| --- | --- |
| CCOc1ccc(C(=O)N/N=C/c2ccc([N+](=O)[O-])o2)cc1 | 4.86 |
| CCc1ccc(C(=O)N/N=C/c2ccc([N+](=O)[O-])o2)cc1 | 4.91 |
| CCCCNc1ccc(C(=O)N/N=C/c2ccc([N+](=O)[O-])o2)cc1 | 5.36 |
| O=C(N/N=C/c1ccc([N+](=O)[O-])o1)c1cccc(C(F)(F)F)c1 | 4.59 |
| O=C(N/N=C/c1ccc([N+](=O)[O-])o1)c1ccco1 | 4.75 |

Same assay, conditions: Trypanosoma cruzi, Silvio X10 cl1, 72 h

| SMILES | IC50 |
| --- | --- |
| CCOc1ccc(C(=O)N/N=C/c2ccc([N+](=O)[O-])o2)cc1 | 13.8 µM |
| CCc1ccc(C(=O)N/N=C/c2ccc([N+](=O)[O-])o2)cc1 | 12.3 µM |
| O=C(N/N=C/c1ccc([N+](=O)[O-])o1)c1cccc(C(F)(F)F)c1 | 25.5 µM |
| O=C(N/N=C/c1ccc([N+](=O)[O-])o1)c1ccco1 | 17.9 µM |

Tested on: Trypanosoma cruzi
Test: Antitrypanosomal activity Trypanosoma cruzi Y Tc2 epimastigotes measured after 72 hrs
Type: functional, organism-based
Settings: not given
Method in brief: as §1

| log1/IC50 | SMILES |
| --- | --- |
| 5.01 | CCOc1ccc(C(=O)N/N=C/c2ccc([N+](=O)[O-])o2)cc1 |
| 5.04 | CCc1ccc(C(=O)N/N=C/c2ccc([N+](=O)[O-])o2)cc1 |
| 5.47 | CCCCNc1ccc(C(=O)N/N=C/c2ccc([N+](=O)[O-])o2)cc1 |
| 4.98 | O=C(N/N=C/c1ccc([N+](=O)[O-])o1)c1cccc(C(F)(F)F)c1 |
| 4.6 | O=C(N/N=C/c1ccc([N+](=O)[O-])o1)c1ccco1 |

Same assay, conditions: Trypanosoma cruzi, Y, 72 h

| IC50 | SMILES |
| --- | --- |
| 9.74 µM | CCOc1ccc(C(=O)N/N=C/c2ccc([N+](=O)[O-])o2)cc1 |
| 9.11 µM | CCc1ccc(C(=O)N/N=C/c2ccc([N+](=O)[O-])o2)cc1 |
| 10.6 µM | O=C(N/N=C/c1ccc([N+](=O)[O-])o1)c1cccc(C(F)(F)F)c1 |
| 24.9 µM | O=C(N/N=C/c1ccc([N+](=O)[O-])o1)c1ccco1 |

Tested on: not listed separately
Test: Cytotoxicity against human U2OS cells assessed as reduction in cell viability
Type: cell-based
Settings: not given

| SMILES | CC50 |
| --- | --- |
| CCCCNc1ccc(C(=O)N/N=C/c2ccc([N+](=O)[O-])o2)cc1 | 12 µM |

Tested on: Trypanosoma cruzi
Test: Antitrypanosomal activity against Trypanosoma cruzi Y Tc2 amastigotes infected in human U2OS cells after 72 hrs by Draq5 staining based HCS analysis
Type: functional, organism-based
Settings: not given
Method in brief: (§2)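 U2OS cells (700/well, high-glucose DME, 10% FBS) seeded and incubated 24 h. Then infected with 2,800 Y-strain trypomastigotes harvested from LLC-MK2 cells. On day 3, 14-point 2-fold dilutions added, top 200 μM, 1% DMSO, 72 h. Fixed in 4% PFA, Draq5 stained, imaged at 20x. Infection ratio normalized to DMSO-mock infected and uninfected controls. IC50 by sigmoidal variable-slope fit. Doublets, duplicate experiments.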

| IC50 | SMILES |
| --- | --- |
| 0.35 µM | CCCCNc1ccc(C(=O)N/N=C/c2ccc([N+](=O)[O-])o2)cc1 |

Tested on: Trypanosoma cruzi
Test: Antitrypanosomal activity against Trypanosoma cruzi Y Tc2 amastigotes infected in human U2OS cells up to 200 uM after 72 hrs by Draq5 staining based HCS analysis relative to control
Type: functional
Settings: not given
Method in brief: as §2

| SMILES | Emax |
| --- | --- |
| CCCCNc1ccc(C(=O)N/N=C/c2ccc([N+](=O)[O-])o2)cc1 | 102% |
